Reference: ChEMBL document CHEMBL1287707, “Virtual screening against nuclear factor κB (NF-κB) of a focus library: Identification of bioactive furocoumarin derivatives inhibiting NF-κB dependent biological functions involved in cystic fibrosis” (Bioorg Med Chem, 2010)
Calls of active or inactive are those of the source. The calls are words filed in the database; no cut-off is given here.

Biological target: T1, Nuclear factor NF-kappa-B p105 subunit (Homo sapiens, UniProt P19838)
T1 sequence (P19838 whole entry): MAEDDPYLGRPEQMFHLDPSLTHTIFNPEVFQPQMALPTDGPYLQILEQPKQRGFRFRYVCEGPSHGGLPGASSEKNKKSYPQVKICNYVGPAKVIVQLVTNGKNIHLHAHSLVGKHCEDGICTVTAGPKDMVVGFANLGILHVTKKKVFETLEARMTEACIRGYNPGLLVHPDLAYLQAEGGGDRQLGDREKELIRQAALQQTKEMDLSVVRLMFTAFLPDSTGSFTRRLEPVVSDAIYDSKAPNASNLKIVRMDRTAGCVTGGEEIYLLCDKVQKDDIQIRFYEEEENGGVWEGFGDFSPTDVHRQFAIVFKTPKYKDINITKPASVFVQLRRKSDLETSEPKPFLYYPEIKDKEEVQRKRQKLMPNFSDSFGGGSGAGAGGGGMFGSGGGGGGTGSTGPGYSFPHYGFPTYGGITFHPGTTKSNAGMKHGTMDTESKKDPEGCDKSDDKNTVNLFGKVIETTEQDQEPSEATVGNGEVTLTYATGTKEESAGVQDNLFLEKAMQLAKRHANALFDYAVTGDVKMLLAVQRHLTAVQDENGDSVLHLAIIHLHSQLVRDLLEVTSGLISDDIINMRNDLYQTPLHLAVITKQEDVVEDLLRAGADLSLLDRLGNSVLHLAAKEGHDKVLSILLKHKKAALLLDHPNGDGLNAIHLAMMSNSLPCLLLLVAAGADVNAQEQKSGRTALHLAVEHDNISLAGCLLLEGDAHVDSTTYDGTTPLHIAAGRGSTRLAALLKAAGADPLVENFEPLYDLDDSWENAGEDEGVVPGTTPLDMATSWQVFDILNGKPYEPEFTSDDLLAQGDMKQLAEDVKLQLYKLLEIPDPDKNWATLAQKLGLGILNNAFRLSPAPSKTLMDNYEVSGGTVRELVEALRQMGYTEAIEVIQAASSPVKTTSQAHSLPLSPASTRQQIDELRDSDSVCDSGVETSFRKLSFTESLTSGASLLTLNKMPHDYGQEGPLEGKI
Assay: Inhibition of NF-KB p50 subunit/DNA interaction after 20 mins by EMSA
In short: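 Recombinant human NF-κB p50 (10 ng) was preincubated 20 min at room temperature with varied compound concentrations in buffer TF with 5% glycerol and 1 mM DTT. 0.25 ng 32P-labelled double-stranded NF-κB site oligo was added for a further 20 min. Complexes were resolved on 6% PAGE in 0.25X TBE and detected by autoradiography. IC50 is the concentration giving 50% inhibition of binding.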

IC50 [µM]	SMILES
20	O=c1cc(-c2ccccc2)c2cc3c(-c4ccc5c(c4)OCO5)coc3cc2o1
40	COCCNc1oc2c(c1-c1cc(OC)c(OC)c(OC)c1)c(=O)oc1c(C)cccc12
5000	O=C(O)c1ccc(COc2cc(O)cc3oc(=O)c4c(c23)CCC4)cc1
60	COc1ccc(C(=O)c2oc3ccc4c(C)cc(=O)oc4c3c2-c2ccccc2)cc1
30	O=c1c(Br)cc2c(-c3ccccc3S(=O)(=O)O)c3cc(Br)c(O)c(O)c3oc-2c1O [BROMOPYROGALLOL RED]
200	Cc1cc(=O)oc2cc(O)ccc12 [HYMECROMONE]
50	O=C(O)/C=C/c1ccccc1O [O-COUMARIC ACID]
3000	O=c1ccc2cc3ccoc3cc2o1 [PSORALEN]
10	O=c1ccc2c(-c3ccccc3S(=O)(=O)O)c3ccc(O)c(O)c3oc-2c1O [PYROGALLOL RED]

SMILES	IC50 [µM]
O=c1ccc2ccc3occc3c2o1 [ANGELICIN]	2500

System: IB3-1
Assay: Antiinflammatory activity in Pseudomonas aeruginosa PAO1 infected human IB3-1 cells assessed as inhibition of IL8 gene expression at 10 uM after 4 hrs by RT-PCR analysis
Assay type: functional, cell-based
In short: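 IB3-1 CF bronchial cells (ΔF508/W1282X) were grown in LHC-8 with 5% FBS, seeded at 200,000 cells/cm2, and serum-starved 18 h. Cells were then preincubated overnight with compound at 10 µM and infected with PAO1 at 30–100 CFU/cell for 4 h at 37 °C. Total RNA was reverse-transcribed and IL-8 mRNA quantified by RT-qPCR.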

SMILES	Activity
COCCNc1oc2c(c1-c1cc(OC)c(OC)c(OC)c1)c(=O)oc1c(C)cccc12	Active
COc1ccc(C(=O)c2oc3ccc4c(C)cc(=O)oc4c3c2-c2ccccc2)cc1	Active
